Results taken from PubChem BioAssay AID822 (SRMLSC, 2007).
Active and inactive are the calls of the source.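 The calls were made as follows: active = half-maximal effective dose for blocking growth of human endothelial cells at most 100 µM; inactive = the rest.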

What follows are molecules tested on HUVEC proliferation, viability ATP luminescence (assay: HUVEC proliferation inhibition, dose response, cell-based, ATP luminescence (AID 822);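 also: cells exposed to compound for 72 h before the ATP read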).
Procedure, shortened: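 Material: HUVEC. Input: 1250 cells per well. Medium: endothelial basal medium (EBM) with 2% fetal bovine serum, collagen-coated wells. Compound: 0.039–20 µM, 0.2% DMSO. Times: compound treatment 72 h, 37 °C. Technique: CellTiter-Glo ATP luminescence. Read-out basis: % viability and fitted EC50. Format: collagen-coated multiwell plates.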

In order of falling EC50:
1. COC(=O)c1sccc1NC(=O)c1ccc2c(c1)OCO2  20.4 µM
2. Cc1ccccc1NS(=O)(=O)c1ccc(N2CCCC2=O)cc1  19.6 µM
3. CC1CCc2sc3nc(N4CCN(CCO)CC4)n4ncnc4c3c2C1 (stereo not given)  19.6 µM
4. Cc1cc(C)c2oc(-c3cccc(NC(=O)c4ccc(F)cc4)c3)nc2c1  19.3 µM
5. COC(=O)c1c(C)n(-c2ccc(C)cc2)c2ccc(O)cc12  18.6 µM
6. CSc1nc2c(cnn2-c2ccc(C)c(C)c2)c(=O)[nH]1  17.8 µM
7. CCn1cc(C(=O)NCCc2ccccc2)c(=O)c2cc(F)c(N3CCN(C)CC3)cc21  16.8 µM
8. COc1cccc(C(=O)c2sc(NC(C)C)nc2N)c1  16.2 µM
9. O=c1/c(=C/c2ccco2)sc2n1CN(c1cccc(Br)c1)CN=2  15.7 µM
10. Cc1occc1-c1nnc(SCC(=O)NCc2cccs2)n1-c1ccc(F)cc1  15.2 µM
11. c1ccc(-c2nccc(-c3ccc(-n4cnc5ccccc54)cc3)n2)cc1  14.9 µM
12. Cc1sc2nc(SCC(=O)C(C)(C)C)n(Cc3ccco3)c(=O)c2c1C  13.9 µM
13. N=c1c2c(-c3ccccc3)c(-c3ccccc3)oc2ncn1CCCN1CCOCC1  13.6 µM
14. Oc1ccccc1-c1nnc(SCCN2CCOCC2)n1Cc1ccccc1  13.6 µM
15. COc1cc(N=c2ssnc2Cl)cc(OC)c1OC  13.4 µM
16. CCC(C)NC(=O)c1c(N)n(/N=C/c2cccnc2)c2nc3ccccc3nc12 (stereo not given)  12.6 µM
17. O=S(=O)(CCN(CCS(=O)(=O)C(F)(F)F)CC1CCCO1)C(F)(F)F (stereo not given)  12.5 µM
18. COc1ccc(Nc2nc(N3CCCC3)nc3ccccc23)c(OC)c1  12.5 µM
19. CCOC(=O)c1c(NC(=O)CCl)sc(C(=O)N(CC)CC)c1C  12.3 µM
20. CCCOC(=O)c1ccc(Oc2cn[nH]c2-c2ccc(OC)cc2O)cc1  12.3 µM
21. COc1cccc(-c2cc(C(=O)Nc3cc(C)n(Cc4ccc(Cl)cc4)n3)no2)c1  12.3 µM
22. CCC(C)(C)NC(=O)C(c1ccc(C)o1)N(Cc1cccs1)C(=O)Cn1nnc2ccccc21 (stereo not given)  11.7 µM
23. CC1(C)CC(=O)C2=C(C1)Oc1nc3ccccc3cc1C2C(C#N)C#N (stereo not given)  11.4 µM
24. COc1ccc2c(c1)c1nc3ccccc3nc1n2CC(=O)OC(C)C  11.3 µM
25. CC1(C)Cc2c(c(N3CCOCC3)nc3snc(N)c23)CO1  11 µM
26. COc1ccc(NC(=O)c2cc3n(n2)C(C(F)(F)F)CC(c2ccc(OC)cc2)N3)cc1 (stereo not given)  9.91 µM
27. COC(=O)COc1ccc(S(=O)(=O)NCCC2=CCCCC2)cc1Cl  9.76 µM
28. CC(Nc1nc(N2CCN(S(C)(=O)=O)CC2)nc2ccccc12)c1ccccc1 (stereo not given)  9.04 µM
29. COC(=O)c1c(C)n(-c2ccc(OC)cc2)c2ccc(O)cc12  8.97 µM
30. COc1ccccc1C1CC(c2c(-c3ccccc3)c3cc(Cl)ccc3[nH]c2=O)=NN1S(C)(=O)=O (stereo not given)  8.65 µM
31. Cn1c2ccccc2c(=O)c2c(=O)n(C3CCCCC3)c(-c3cccs3)nc21  8.3 µM
32. Cc1coc2c(O)cc3c(c12)OC1(N2CCCCC2)C(=O)NCCCC31 (stereo not given)  7.41 µM
33. O=C(Nc1ccc(N2CCOCC2)cc1)Nc1ccc2nc(-c3ccco3)c(-c3ccco3)nc2c1  7.18 µM
34. CCOC(=O)C(C(C)=O)c1c(Br)c(O)c(O)c2c(C(=O)c3ccc(C)cc3)coc12 (stereo not given)  7.17 µM
35. CCCCC(=O)O[C@H]1CC[C@H]2[C@@H]3CCc4cc(O)ccc4[C@H]3CC[C@]12C  7.16 µM
36. Cc1nc2c(C(=O)NCCC(C)C)c[nH]n2c(=O)c1Cc1ccccc1F  7.02 µM
37. COc1ccc(CNC(=O)C(C#N)c2nc3ccccc3nc2N2CCN(C)CC2)cc1 (stereo not given)  6.92 µM
38. Cc1cc(NC(=O)c2cc(-c3ccncc3)nc3c(C)cccc23)no1  6.87 µM
39. CN1CCN(S(=O)(=O)c2ccc(NC(=O)Nc3cccc(Cl)c3)cc2)CC1  6.85 µM
40. Oc1ccccc1/C=N/Nc1nccnc1Cl  6.28 µM
41. O=c1cc(-c2ccccc2)[nH]n1-c1nc2ccccc2[nH]1  6.25 µM
42. CCOC(=O)C1=C(N)n2c(s/c(=C/c3ccco3)c2=O)=C(C(=O)OC)C1c1ccco1 (stereo not given)  5.98 µM
43. COc1ccc(Cl)cc1N1CCN(CCNC(=O)Nc2ccccc2C)CC1  5.83 µM
44. N#Cc1nc(-c2ccc(OCc3ccccc3)cc2)oc1NCCCn1ccnc1  5.83 µM
45. c1ccc2c(c1)oc1c(Nc3ccc(CN4CCOCC4)cc3)ncnc12  5.35 µM
46. Cc1ccc(-c2nn3c(C)nnc3s2)cc1NC(=O)c1ccc(-c2cccc(Cl)c2)o1  4.71 µM
47. CCCCN(Cc1ccco1)C(=O)c1cc2c(=O)[nH]c3ccc(C)cc3c2s1  4.57 µM
48. CCc1ccc(-c2nc(CN3CCC(C(=O)N4CCN(c5ccccc5)CC4)CC3)c(C)o2)cc1  4.09 µM
49. COc1ccc(N/N=C2/CCCCC2=O)cc1  3.51 µM
50. CCCCCn1c(CN2CCN(c3cc(Cl)ccc3C)CC2)nc2c1c(=O)[nH]c(=O)n2C  3.21 µM
51. CC(C)C1Cc2c(sc3[nH]c(=S)n(Cc4ccccc4)c(=O)c23)CO1 (stereo not given)  3.05 µM
52. c1ccc(-c2noc(-c3ccc4c(c3)OCO4)n2)nc1  2.47 µM
53. Cc1cc(C)n(-c2nc(NCCCO)c3c4c(sc3n2)CCCC4)n1  2.41 µM
54. COc1cc(/C=C(/C(=O)c2cccs2)c2nc3ccccc3[nH]2)cc(OC)c1O  1.99 µM

`CCOc1ccc(Nc2oc(-c3ccc(Cl)cc3)nc2C#N)cc1` was tested, and the EC50 was > 10 µM (inactive).
